Bioassay records from PubChem BioAssay.
GSK3 alpha inh: blockers of GSK3A enzyme activity – biochemical, luminescence, cell-free homogeneous, HTS, primary screen. inhibition, % at 10 µM. 320,000 compounds, 0.1% hits. GSK-3 alpha kinase, ADP-Glo luminescence, 60 min;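 active = more than half of replicates show inhibition above 20%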;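 note: GST-tagged GSK-3 alpha with peptide substrate and 25 µM ATP; 0% = DMSO neutral wells and 100% = GW8510 positive control wells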
MEKK2 WT-MEK5: modulators of MEK5 binding to wildtype MEKK2, primary screen, biochemical, multiplex bead flow cytometry, Alexa488-MEK5; Mitogen-activated protein kinase kinase kinase 2 (Homo sapiens), Q9Y2U5; Alexa488-MEK5 binding to MEKK2 WT; actives lie on both sides; binding response (% of control), % at 10 µM; 290,000 compounds, 1.1% hits; AID 1531, 2009; in the data active = binding response below about 67% or above about 130%
MEKK3 PB1 HTS: modulators of MEKK3-MEK5 PB1 binding, primary screen, biochemical, wildtype MEKK3, multiplex bead flow cytometry, Alexa488-MEK5; Mitogen-activated protein kinase kinase kinase 3 (Homo sapiens), Q99759; bead-based flow cytometry, Alexa488-MEK5 binding to MEKK3; actives lie on both sides; 0 = blocked by unlabeled MEK5, 100 = vehicle; binding response (% of control), % at 10 µM; 290,000 compounds, 1.4% hits; AID 1529, 2009;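 active = binding response more than 3 SD above or below the average of its plate-row segment, actives on both sides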;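 note: Alexa488 bead fluorescence after subtracting the streptavidin-only scavenger bead signal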
GSK3beta inhib: human GSK3beta kinase inhibitors, primary screen, biochemical, cell-free homogeneous, HTS | Glycogen synthase kinase-3 beta (Homo sapiens), P49841 | GST-GSK3beta kinase, ADP-Glo luminescence, 60 min; stronger effect = lower value | activity score (negative = inhibition), % at 10 µM | 300,000 compounds, 0.038% hits | AID 2097, 2009;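 active = more than half of replicate wells score below -50%, meaning over 50% inhibition versus plate controls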;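 note: 0% = median DMSO wells and -100% = median GW8510 positive control wells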
Target sequence (P49841 whole entry, looked up): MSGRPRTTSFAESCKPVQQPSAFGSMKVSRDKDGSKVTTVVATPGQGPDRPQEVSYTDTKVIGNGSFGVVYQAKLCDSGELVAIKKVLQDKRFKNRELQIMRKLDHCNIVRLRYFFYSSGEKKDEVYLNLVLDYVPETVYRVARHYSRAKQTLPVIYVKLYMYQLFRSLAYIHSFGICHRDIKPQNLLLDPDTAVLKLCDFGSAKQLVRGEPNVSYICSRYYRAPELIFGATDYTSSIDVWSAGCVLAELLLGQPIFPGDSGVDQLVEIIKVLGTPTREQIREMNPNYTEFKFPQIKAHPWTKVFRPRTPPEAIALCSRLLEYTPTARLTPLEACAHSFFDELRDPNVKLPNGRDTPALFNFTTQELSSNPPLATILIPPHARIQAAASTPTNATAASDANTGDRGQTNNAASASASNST
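Assay system: GST-fused GSK3beta enzyme, cell-free / Medium: Tris pH 7.5 buffer with MgCl2, DTT, BSA, heparin / Also added: peptide substrate plus 25 µM ATP (final) / Compound: 10 µM single point / Timing: kinase reaction with compound 60 min at room temperature / Detection: ADP-Glo luminescence / Benchmarks: DMSO neutral wells and GW8510 at 20 µM as positive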
MEKK2 mut-MEK5: MEK5 binding signal on mutant MEKK2 PB1, primary screen, biochemical, multiplex bead flow cytometry, Alexa488-MEK5; Alexa488-MEK5 binding to MEKK2 mutant; percent response, % at 10 µM; 290,000 compounds, 0.35% hits; AID 1530, 2009; in the data active = percent response above about 24%, passing the limit was not always enough
STK33 kinase inh: inhibitors of purified STK33 kinase, primary screen, biochemical, ADP-Glo luminescence, homogeneous, cell-free | MBP phosphorylation | inhibition, % at 10 µM | 320,000 compounds, 0.073% hits;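 active = inhibition at or above 25%, using the most active replicate where run in duplicate; inactive = inhibition below 25%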
MEKK2wt confirm: modulators of MEK5 binding to wildtype MEKK2, confirmation, biochemical, single concentration, multiplex bead flow cytometry | shares compounds with MEKK3 PB1 HTS | Alexa488-MEK5 binding to MEKK2 WT; actives lie on both sides | binding response (% of control), % at 10 µM | 5,900 compounds, 2.4% hits; in the data active = binding response below about 16% or above about 210%; inactive = in between
MEKK2mut-MEK5: mutant MEKK2 PB1-MEK5 binding signal retest – biochemical, single concentration, multiplex bead flow cytometry, confirmation; 5,900 compounds, 2% hits; shares compounds with MEKK3 PB1 HTS; percent response, % at 10 µM; Alexa488-MEK5 binding to MEKK2 mutant; in the data active = percent response mostly above about 71%, no sharp cut-off; inactive = mostly below about 38%;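 note: higher means compound restores mutant binding toward wildtype level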
MEKK3 confirm: MEKK3 wild-type PB1 binding to MEK5, inhibitors, confirmation, biochemical, bead multiplex flow cytometry, single concentration, wildtype; shares compounds with MEKK3 PB1 HTS; Alexa488-MEK5 binding to MEKK3; stronger effect = lower value; binding response (% of control), % at 10 µM; 5,900 compounds, 1.8% hits;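 active = binding response below 72% of control, or above a set upper limit, though filed actives all read lower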;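 note: 100% = DMSO only wells and 0% = binding blocked by excess unlabeled MEK5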
An asterisk follows results filed as active; nt = no result given; [ ] = dose if it differs, or a comment. Sampled rows, rich in hits. Any-hit rate of the full collection: about 2.1%.

SMILES | GSK3 alpha inh | MEKK2 WT-MEK5 | MEKK3 PB1 HTS | GSK3beta inhib | MEKK2 mut-MEK5 | STK33 kinase inh | MEKK2wt confirm | MEKK2mut-MEK5 | MEKK3 confirm
CCN(CC)c1ccc(C(=O)NC(=S)N2CCN(Cc3ccc4c(c3)OCO4)CC2)cc1 | -1 | 107 | 145* | 2 | -1 | 1 | 101 | 0 | 102
CC(C)C(=O)Nc1cccc(-c2cnc3ccccc3n2)c1 | 0 | 93 | 92 | 9 | -10 | 3 | nt | nt | nt
Cc1cc(NC(=O)c2cc(C)on2)n(-c2ccccc2)n1 | -1 | 79 | 74*[inhibitor] | 0 | -4 | -2 | 98 | 3 | 97
Cn1c(CCC(=O)OCC(=O)NCc2ccc3c(c2)OCO3)nc(=O)c2ccccc21 | 0 | 101 | 108 | -2 | -1 | 0 | nt | nt | nt
COc1cc(OC)c2ccc(=O)oc2c1C(CCN1CCCC(C)C1)c1ccc2c(c1)OCO2 (stereo not given) | 3 | 102 | 94 | 2 | 5 | -1 | nt | nt | nt
COC(=O)c1cc(C#N)c(OC(C)C)nc1C | 0 | 123 | 142* | 2 | 7 | -1 | 98 | -3 | 97
Cc1ccc(NC(=O)CCCN2C(=O)c3cccc4cccc(c34)C2=O)cc1 | -5 | 110 | 145* | -2 | 1 | -3 | 100 | 1 | 104
O=C(CCl)Nc1cc(S(=O)(=O)N2CCCCCC2)ccc1Cl | -2 | 100 | 130* | 1 | 0 | -2 | 107 | 2 | 106
COc1cc2c(cc1OC)C(c1cc(OC)c(OC)cc1[N+](=O)[O-])N(C(C)=O)CC2 (stereo not given) | -1 | 102 | 102 | 1 | 1 | -2 | nt | nt | nt
Cn1cc(SCC(=O)NCCc2ccccc2)c2ccccc21 | -1 | 84 | 82 | 2 | -9 | 2 | nt | nt | nt
NS(=O)(=O)c1ccc(CCNCc2cc(Br)ccc2OCc2ccccc2)cc1 | -1 | 145* | 112 | -4 | 8 | -1 | 120 | 5 | 103
C/C(=N\NC(=O)c1ccc(O)cc1)c1ccc2c(c1)OCCO2 | 3 | nt | nt | nt | nt | -1 | nt | nt | nt
CC(C)c1cccc(C2=CC(=O)C[C@H](c3ccc4c(c3)OCO4)C2)c1 | -4 | nt | nt | nt | nt | 0 | nt | nt | nt
COc1cc(C(=O)NC2CC(C)(C)CC(C)(C)C2)ccc1OC1CCN(C(C)=O)CC1 | 0 | 122 | 106 | 0 | 13 | 0 | nt | nt | nt
O=C(NNS(=O)(=O)c1ccc2ccccc2c1)c1cccs1 | -3 | 103 | 144* | 5 | 0 | 0 | 99 | -1 | 101
CC(C)OCc1c(C(=O)Nc2nccs2)oc2ccccc12 | -3 | 92 | 96 | 3 | -3 | -1 | nt | nt | nt
CCCCN(C(=O)CCC(=O)Nc1cc(C)on1)C(C(=O)NC1CCCC1)c1ccccc1OCC (stereo not given) | 2 | 90 | 98 | 0 | -3 | 0 | nt | nt | nt
Cc1ccccc1NC(=O)CN1C(=O)S/C(=C\c2cccn2-c2cccc(C(=O)O)c2)C1=O | -1 | 119 | 122* | 0 | 9 | 0 | 105 | 4 | 107
CC(C)(C)NC(=O)c1ccc2c(c1)C1C3CCC(C3)C1C(c1ccccc1)N2 (stereo not given) | 0 | 109 | 198* | -2 | 1 | 0 | 119 | 12 | 105
CCCCCCCNC(=O)C1(CC2CC(c3cccc(Br)c3)=NO2)CCNCC1 (stereo not given) | 11 | 191* | 107 | -1 | 23 | 1 | 143 | 17 | 107
Cc1ccccc1CN1C(=O)c2ccccc2Sc2ccc(C(=O)NCCN3CCOCC3)cc21 | 2 | 110 | 106 | -4 | 4 | 4 | nt | nt | nt
Cc1cc(Cl)ccc1OCC(=O)Nn1c(C)ccc1C | 1 | 123 | 128* | -1 | 9 | -2 | 96 | -1 | 100
O=C(O)CC1SC(=Nc2cccc(C(F)(F)F)c2)NC1=O (stereo not given) | 0 | 133 | 124* | -1 | 15 | 0 | 91 | -7 | 82
CCCCn1c(N)c(N(CC(C)C)C(=O)CCNC(=O)c2ccc(Cl)cc2)c(=O)[nH]c1=O | 0 | nt | nt | 1 | nt | 6 | nt | nt | nt
CC(=O)c1cc(-c2ccccc2)n(CCC(=O)NC2CCCC2)c1C | -1 | 114 | 122 | 2 | 0 | -1 | nt | nt | nt
SMILES | GSK3 alpha inh | MEKK2 WT-MEK5 | MEKK3 PB1 HTS | GSK3beta inhib | MEKK2 mut-MEK5 | STK33 kinase inh | MEKK2wt confirm | MEKK2mut-MEK5 | MEKK3 confirm
CCOC(=O)N1CCC(NC(=O)c2ccc(CO)c(C(=O)NC3CCN(C(=O)OCC)CC3)c2)CC1 | 5 | 117 | 122 | 0 | 1 | -1 | nt | nt | nt
O=C(Nc1ccc(Cl)c(Cl)c1)N1N=CCC1c1ccccc1 (stereo not given) | nt | 116 | 133* | 0 | 0 | nt | 100 | 0 | 101
COc1ccc(C(=O)NCc2n[nH]c(=S)n2-c2ccccc2)cc1OC | 0 | -5.0*[inhibitor] | -1.0*[inhibitor] | 0 | -40 | -1 | 110 | 11 | 107
Cc1cc(N)n(Cc2cccs2)n1 | -1 | 86 | 95 | -1 | -20 | -2 | nt | nt | nt
COC(=O)c1cc(C(=O)OC)cc(-n2c(C)cc(C(=O)COC(=O)CNS(=O)(=O)c3ccc(C)cc3)c2C)c1 | -2 | 100 | 101 | 1 | -1 | -2 | nt | nt | nt
NC(=O)N/N=C/c1coc2ccc(O)cc2c1=O | -2 | 55 | 45*[inhibitor] | 1 | -31 | 0 | 101 | -2 | 100
FC(F)Oc1ccc(-n2cc(-c3ccc(Cl)cc3)[n+]3c2CCCCC3)cc1 | -1 | 102 | 104 | 4 | 3 | 0 | nt | nt | nt
